Measured values published in PubChem BioAssay AID624316 (Broad Institute, 2012).
Values joined by “and” are separate entries in the source; they are usually repeats but may differ in a detail not shown here. Equal entries are not always repeated. Active and inactive are the calls of the source.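 Rule for the calls: active = compounds lowering reporter light with a fitted AC50 at or below twice their top valid dose; inconclusive = flat partial inhibition or an unreliable curve fit; inactive = the rest.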

What follows are molecules tested on SK-MEL-5 TRPM1 promoter luciferase reporter, 24 h (assay: TRPM1 promoter luciferase signal reduction, dose response, MITF inhibitor project, cell-based, SK-MEL-5, dry powder samples, set 4 (AID 624316)).
Outline: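 Assay system: SK-MEL-5 melanoma line stably carrying TRPM1 promoter–luciferase reporter; Buffer or medium: phenol-red-free DMEM, 10% FBS; Controls: parthenolide positive control; Times: compound added 24 h post-plating, 24 h exposure at 37 °C; Detection: luciferase luminescence with SteadyGlo, 5 min room temperature; Dosing: compounds pinned into wells as DMSO solutions.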

SMILES	AC50
O=C1C(Nc2ccccc2)=C(N2CCCCC2)C(=O)c2ccccc21	2.78 µM
COc1ccc(C(=O)NC2=C(c3ccc(OC)cc3)C(=O)c3ccccc3C2=O)cc1	8.59 µM
O=C1C(Nc2ccccc2)=C(N2CCOCC2)C(=O)c2ccccc21	5.81 µM and 4.63 µM
C=CCNC1=C(Cl)C(=O)c2ccccc2C1=O	1.67 µM and 2.18 µM
CC(=O)NC1=C(c2ccc(Oc3ccccc3)cc2)C(=O)c2ccccc2C1=O	14.8 µM
COc1ccc(C2=C(NC(=O)c3cccc(Cl)c3)C(=O)c3ccccc3C2=O)cc1	19.9 µM
C=CCNC1=C(N2CCSCC2)C(=O)c2ccccc2C1=O	2.81 µM
O=C1C(NS(=O)(=O)c2ccc(Br)cc2)=C(c2ccc(OC(F)(F)F)cc2)C(=O)c2ccccc21	12 µM
O=C1C(Nc2ccccc2)=C(NS(=O)(=O)c2ccccc2[N+](=O)[O-])C(=O)c2ccccc21	29 µM
C=CCNC1=C(N2CCCCC2)C(=O)c2ccccc2C1=O	0.538 µM
CCN1CCN(C2=C(NC(=O)c3ccc(Br)cc3)C(=O)c3ccccc3C2=O)CC1	0.566 µM
O=C(NC1=C(c2ccc(OC(F)(F)F)cc2)C(=O)c2ccccc2C1=O)c1ccco1	21 µM
CC(=O)NC1=C(c2ccccc2)C(=O)c2ccccc2C1=O	5.51 µM
O=C(NC1=C(N2CCSCC2)C(=O)c2ccccc2C1=O)c1ccccc1	3.61 µM
C=CCNC1=C(N(C)C(C)=O)C(=O)c2ccccc2C1=O	0.107 µM
CN1CCN(C2=C(NS(=O)(=O)c3ccccc3)C(=O)c3ccccc3C2=O)CC1	0.614 µM
C=CCNC1=C(NCCCN2CCOCC2)C(=O)c2ccccc2C1=O	7.39 µM
O=C(NC1=C(N2CCOCC2)C(=O)c2ccccc2C1=O)c1ccccc1	6 µM
O=C(NC1=C(c2ccc(OC(F)(F)F)cc2)C(=O)c2ccccc2C1=O)c1ccccc1	32 µM
Cc1ccc(C(=O)NC2=C(c3ccccc3)C(=O)c3ccccc3C2=O)o1	4.8 µM
O=C1C=C(Nc2ccccc2)C(=O)c2ccccc21	4.07 µM
CCN1CCN(C2=C(NS(=O)(=O)c3cccs3)C(=O)c3ccccc3C2=O)CC1	1.73 µM
COC1=C(NS(=O)(=O)c2ccccc2)C(=O)c2ccccc2C1=O	6.65 µM
COc1ccc(C2=C(NC(=O)c3cccc(OC)c3)C(=O)c3ccccc3C2=O)cc1	11.4 µM
O=C(NC1=C(c2ccc(OC(F)(F)F)cc2)C(=O)c2ccccc2C1=O)c1ccc(Br)cc1	20.5 µM
CC(=O)NC1=C(c2ccc(Cl)cc2)C(=O)c2ccccc2C1=O	5.17 µM

SMILES	AC50
O=C1C(NS(=O)(=O)c2cccs2)=C(N2CCOCC2)C(=O)c2ccccc21	9.86 µM
O=C1C(NS(=O)(=O)c2ccccc2)=C(N2CCOCC2)C(=O)c2ccccc21	18.5 µM
C=CCNC1=C(NC(=O)c2ccccc2)C(=O)c2ccccc2C1=O	11.7 µM
COc1ccc(S(=O)(=O)N(C(C)=O)c2ccc(OC(C)=O)c3ccccc23)cc1[N+](=O)[O-]	6.67 µM
CC(=O)N(C)C1=C(N2CCCCC2)C(=O)c2ccccc2C1=O	0.7 µM
COc1ccc(C(=O)NC2=C(c3ccc(OC(F)(F)F)cc3)C(=O)c3ccccc3C2=O)cc1	35.5 µM
O=C1C(NS(=O)(=O)c2ccc(Br)s2)=C(N2CCSCC2)C(=O)c2ccccc21	20.5 µM
C=C1C(=O)OC2C1CC/C(C)=C\CCC1(C)OC21 (stereo not drawn)	4.91 µM
CN1CCN(C2=C(NS(=O)(=O)c3ccc(Br)s3)C(=O)c3ccccc3C2=O)CC1	2.57 µM
CCN(CC)CCNC1=C(Nc2ccccc2)C(=O)c2ccccc2C1=O	1.66 µM
C=CCNC1=C(N2CCOCC2)C(=O)c2ccccc2C1=O	1.54 µM
CN1CCN(C2=C(NS(=O)(=O)c3cccs3)C(=O)c3ccccc3C2=O)CC1	2.06 µM
C=CCNC1=C(NS(=O)(=O)c2ccc(Br)cc2)C(=O)c2ccccc2C1=O	7.27 µM
COc1cccc(-c2cc(C(=O)NC3=C(Cl)C(=O)c4ccccc4C3=O)ccc2OC)c1	3.3 µM
CCN1c2ccccc2NC2N=C(OC)C(c3ccccc3)C21 (stereo not drawn)	2.5 µM
CCN1CCN(C2=C(NS(=O)(=O)c3ccc(Br)s3)C(=O)c3ccccc3C2=O)CC1	4.1 µM
O=C1C(NS(=O)(=O)c2ccc(Br)s2)=C(N2CCOCC2)C(=O)c2ccccc21	19.9 µM
CC(=O)N(C)C1=C(N2CCOCC2)C(=O)c2ccccc2C1=O	1.89 µM
O=C1C(Nc2ccccc2)=C(N2CCN(c3ccccc3)CC2)C(=O)c2ccccc21	8.06 µM
CCN1CCN(C2=C(N(C)C(C)=O)C(=O)c3ccccc3C2=O)CC1	0.367 µM
COc1ccc(C(=O)NC2=C(c3ccccc3)C(=O)c3ccccc3C2=O)cc1	10.9 µM
O=C1C(NS(=O)(=O)c2ccc(Br)cc2)=C(N2CCCCC2)C(=O)c2ccccc21	14.2 µM
O=C(CNc1cccc2ccccc12)N/N=C/c1ccc([N+](=O)[O-])o1	1.67 µM
O=C(NC1=C(N2CCN(c3ccccc3)CC2)C(=O)c2ccccc2C1=O)c1ccccc1	15 µM
O=C(NC1=C(c2ccccc2)C(=O)c2ccccc2C1=O)c1ccccc1	6.77 µM
CN1CCN(C2=C(NC(=O)c3ccc(Br)cc3)C(=O)c3ccccc3C2=O)CC1	0.921 µM

SMILES	AC50
COc1ccc(C2=C(NC(=O)c3ccc(Cl)cc3)C(=O)c3ccccc3C2=O)cc1	16.4 µM
O=C(NC1=C(Cl)C(=O)c2ccccc2C1=O)c1ccccc1	0.854 µM
O=C(NC1=C(c2ccccc2)C(=O)c2ccccc2C1=O)c1ccco1	8.11 µM
CC1CCN(CC(CS(=O)(=O)c2ccc([N+](=O)[O-])cc2)N2CCC(C)CC2)CC1 (stereo not drawn)	4.72 µM
NC1=C(NC(=O)c2ccccc2)C(=O)c2ccccc2C1=O	4.37 µM
COc1ccc(C2=C(NC(C)=O)C(=O)c3ccccc3C2=O)cc1	5.44 µM
O=C(NC1=C(N2CCCCC2)C(=O)c2ccccc2C1=O)c1ccc(Br)cc1	36.2 µM
O=C1C(NS(=O)(=O)c2ccc(Br)cc2)=C(c2ccccc2)C(=O)c2ccccc21	24 µM
O=C1C(NS(=O)(=O)c2ccc(Br)s2)=C(N2CCCCC2)C(=O)c2ccccc21	19.3 µM
CCN(CC)CCCCNC1=C(Nc2ccccc2)C(=O)c2ccccc2C1=O	2.87 µM
CCN1CCN(C2=C(Nc3ccccc3)C(=O)c3ccccc3C2=O)CC1	0.689 µM
O=C(NC1=C(c2ccccc2)C(=O)c2ccccc2C1=O)c1ccc(Br)cc1	12.3 µM
COc1cccc(C2=C(NC(=O)c3ccccc3)C(=O)c3ccccc3C2=O)c1	13.9 µM
C[C@@H](NC1=C(Nc2ccccc2)C(=O)c2ccccc2C1=O)c1ccccc1	9.76 µM
CCN(CC)CCCNC1=C(Nc2ccccc2)C(=O)c2ccccc2C1=O	2.38 µM
COc1ccc(C2=C(N)C(=O)c3ccccc3C2=O)cc1	25.1 µM
NC1=C(c2ccccc2)C(=O)c2ccccc2C1=O	7.61 µM
CC(=O)NC1=C(c2ccc3c(c2)oc2ccccc23)C(=O)c2ccccc2C1=O	1.59 µM
CC(=O)N(C)C1=C(N2CCN(C)CC2)C(=O)c2ccccc2C1=O	0.372 µM
NC1=C(c2ccc(OC(F)(F)F)cc2)C(=O)c2ccccc2C1=O	16.3 µM
C=CCNC1=C(N2CCN(C)CC2)C(=O)c2ccccc2C1=O	3.74 µM
COc1ccc(C2=C(NC(=O)c3ccccc3Cl)C(=O)c3ccccc3C2=O)cc1	6.21 µM
C=CCNC1=C(N2CCN(CC)CC2)C(=O)c2ccccc2C1=O	4.12 µM
O=C1C(NS(=O)(=O)c2ccc(Br)cc2)=C(N2CCSCC2)C(=O)c2ccccc21	9.91 µM
O=C1C(NS(=O)(=O)c2ccc(Br)cc2)=C(N2CCN(c3ccccc3)CC2)C(=O)c2ccccc21	17.1 µM
Cc1ccc(C(=O)NC2=C(c3ccc(OC(F)(F)F)cc3)C(=O)c3ccccc3C2=O)o1	15.4 µM

SMILES	AC50
O=C(NC1=C(N2CCCCC2)C(=O)c2ccccc2C1=O)c1ccccc1	25.6 µM
C=CCNC1=C(NCCCN(CC)CC)C(=O)c2ccccc2C1=O	3.12 µM
O=C1C(NS(=O)(=O)c2ccc(Br)cc2)=C(N2CCOCC2)C(=O)c2ccccc21	6.87 µM
NC1=CC(=O)c2ccccc2C1=O	1.41 µM
O=C(NC1=C(c2ccc(Oc3ccccc3)cc2)C(=O)c2ccccc2C1=O)c1ccccc1	> 70 µM (inactive)
O=C(NC1=C(N2CCOCC2)C(=O)c2ccccc2C1=O)c1ccc(Br)cc1	11.3 µM
CCN1CCN(C2=C(NC(=O)c3ccccc3)C(=O)c3ccccc3C2=O)CC1	0.582 µM
COc1ccc(C2=C(NC(=O)c3ccc4ccccc4c3)C(=O)c3ccccc3C2=O)cc1	> 70 µM (inactive)
C=CCNC1=C(NCCN(CC)CC)C(=O)c2ccccc2C1=O	1.75 µM
COc1ccc(C2=C(NC(=O)c3ccccc3OC)C(=O)c3ccccc3C2=O)cc1	15.7 µM
O=C1C(NS(=O)(=O)c2ccccc2)=C(N2CCCCC2)C(=O)c2ccccc21	28.3 µM
O=C(NC1=C(N2CCSCC2)C(=O)c2ccccc2C1=O)c1ccc(Br)cc1	8.75 µM
CN1CCN(C2=C(Nc3ccccc3)C(=O)c3ccccc3C2=O)CC1	4.78 µM
Cc1nc2ccccc2n1/N=C/c1ccc([N+](=O)[O-])s1	1.86 µM
O=C1C(Nc2ccccc2)=C(N2CCSCC2)C(=O)c2ccccc21	7.75 µM
C=CCNC1=C(NS(=O)(=O)c2cccs2)C(=O)c2ccccc2C1=O	12 µM
COc1ccc(C2=C(NC(=O)c3ccc(OC)cc3-c3cccc(OC)c3)C(=O)c3ccccc3C2=O)cc1	> 70 µM (inactive)
O=C(NC1=C(c2ccc(OC(F)(F)F)cc2)C(=O)c2ccccc2C1=O)c1ccccc1F	17.1 µM
O=C1C(NS(=O)(=O)c2cccs2)=C(N2CCCCC2)C(=O)c2ccccc21	21.7 µM
CCN1CCN(C2=C(NS(=O)(=O)c3ccc(Br)cc3)C(=O)c3ccccc3C2=O)CC1	4.06 µM
CCN(CC)CCCNC1=C(N(C)C(C)=O)C(=O)c2ccccc2C1=O	0.188 µM
C=CCNC1=C(Nc2ccccc2)C(=O)c2ccccc2C1=O	12.4 µM
O=C1C(NCCCN2CCOCC2)=C(Nc2ccccc2)C(=O)c2ccccc21	4.03 µM
CC(=O)NC1=C(c2cccc(Cl)c2)C(=O)c2ccccc2C1=O	3.93 µM
CN1CCN(C2=C(NC(=O)c3ccccc3)C(=O)c3ccccc3C2=O)CC1	0.508 µM
